Experimental data published in ChEMBL document CHEMBL1153580, “Synthesis and pharmacological investigation of 3-(substituted 1-phenylethanone)-4-(substituted phenyl)-1, 2, 3, 4-tetrahydropyrimidine-5-carboxylates” (Eur J Med Chem, 2009).

Tested on: Rattus norvegicus
Experiment: Antihypertensive activity in Norwegian albino rat assessed as inhibition of DOCA salt-induced diastolic blood pressure at 10 mg/kg, po after 120 mins by invasive carotid artery cannulation method
Type: functional
Conditions: 2 h
In short: (§1)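 Male rats (200–250 g), uninephrectomized and given DOCA s.c. (30–50 mg/kg/week) with 1% NaCl drinking water. Anesthetized with pentobarbital (35 mg/kg i.p.); left carotid artery cannulated and exteriorized. After recovery and a baseline reading, compound given orally by feeding needle. Diastolic pressure recorded via transducer at 15, 30, 60, 120 and 180 min. Mean ± S.E.M.; repeated-measures ANOVA.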

SMILES | inhibition in vivo at 10 mg/kg [%]
CCOC(=O)C1=C(C)NC(OC)N(CC(=O)c2ccc(OC)cc2)C1c1ccc(OC)cc1 (configuration not stated) | 31.1
CCOC(=O)C1=C(C)NC(OC)N(CC(=O)c2ccc(OC)cc2)C1c1ccc(C)cc1 (configuration not stated) | 30

Tested on: Rattus norvegicus
Experiment: Antihypertensive activity in Norwegian albino rat assessed as inhibition of DOCA salt-induced diastolic blood pressure at 10 mg/kg, po after 180 mins by invasive carotid artery cannulation method
Type: functional
Conditions: 3 h
In short: as §1

SMILES | inhibition in vivo at 10 mg/kg [%]
CCOC(=O)C1=C(C)NC(OC)N(CC(=O)c2ccc(OC)cc2)C1c1ccc(OC)cc1 (configuration not stated) | 39.4
CCOC(=O)C1=C(C)NC(OC)N(CC(=O)c2ccc(OC)cc2)C1c1ccc(C)cc1 (configuration not stated) | 37.6

Tested on: Rattus norvegicus
Experiment: Antihypertensive activity in Norwegian albino rat assessed as inhibition of DOCA salt-induced diastolic blood pressure at 10 mg/kg, po after 240 mins by invasive carotid artery cannulation method
Type: functional
Conditions: 4 h

SMILES | inhibition in vivo at 10 mg/kg [%]
CCOC(=O)C1=C(C)NC(OC)N(CC(=O)c2ccc(OC)cc2)C1c1ccc(OC)cc1 (configuration not stated) | 48.8
CCOC(=O)C1=C(C)NC(OC)N(CC(=O)c2ccc(OC)cc2)C1c1ccc(C)cc1 (configuration not stated) | 47.9

Tested on: Rattus norvegicus
Experiment: Antiinflammatory activity in Norwegian albino rat assessed as inhibition of carrageenan-induced paw edema at 100 mg/kg, po after administered 60 mins prior to carrageenan-challenge measured after 1 hr
Type: functional
Conditions: not given
In short: (§2)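 Compound given orally as 100 mg/kg suspension in 0.5% CMC. 60 min later, carrageenan injected sub-plantar into the left hind paw. Paw volume measured within 30 s of injection, then at 1–5 h. % inhibition = [1−(Dt/Dc)]×100, where Dt and Dc are mean relative paw-volume changes in test and control. ANOVA.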

SMILES | inhibition in vivo at 100 mg/kg [%]
CCOC(=O)C1=C(C)NC(OC)N(CC(=O)c2ccc(OC)cc2)C1c1ccc(OC)cc1 (configuration not stated) | 37.7
CCOC(=O)C1=C(C)NC(OC)N(CC(=O)c2ccc(OC)cc2)C1c1ccc(C)cc1 (configuration not stated) | 38.8

Tested on: Rattus norvegicus
Experiment: Antiinflammatory activity in Norwegian albino rat assessed as inhibition of carrageenan-induced paw edema at 100 mg/kg, po after administered 60 mins prior to carrageenan-challenge measured after 3 hrs
Type: functional
Conditions: not given
In short: as §2

SMILES | inhibition in vivo at 100 mg/kg [%]
CCOC(=O)C1=C(C)NC(OC)N(CC(=O)c2ccc(OC)cc2)C1c1ccc(OC)cc1 (configuration not stated) | 39.8
CCOC(=O)C1=C(C)NC(OC)N(CC(=O)c2ccc(OC)cc2)C1c1ccc(C)cc1 (configuration not stated) | 39.8

Tested on: Rattus norvegicus
Experiment: Antiinflammatory activity in Norwegian albino rat assessed as inhibition of carrageenan-induced paw edema at 100 mg/kg, po after administered 60 mins prior to carrageenan-challenge measured after 5 hrs
Type: functional
Conditions: not given
In short: as §2

SMILES | inhibition in vivo at 100 mg/kg [%]
CCOC(=O)C1=C(C)NC(OC)N(CC(=O)c2ccc(OC)cc2)C1c1ccc(OC)cc1 (configuration not stated) | 47.2
CCOC(=O)C1=C(C)NC(OC)N(CC(=O)c2ccc(OC)cc2)C1c1ccc(C)cc1 (configuration not stated) | 42

Tested on: Mus musculus
Experiment: Analgesic activity against acetic acid-induced writhing in Swiss albino mouse assessed as protection at 20 mg/kg, po
Type: functional
Conditions: not given
In short: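 Swiss albino mice (25–30 g), six per group, habituated 30 min individually in the test cage. Compound in 1% CMC given p.o. at 20 mg/kg. 1 h later, acetic acid injected i.p.; writhes (arching of back, body elongation, hind-limb extension) counted 5–15 min after injection. % inhibition = (n−n′)/n×100, where n and n′ are mean writhes in control and test.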

SMILES | Activity [%]
CCOC(=O)C1=C(C)NC(OC)N(CC(=O)c2ccc(OC)cc2)C1c1ccc(OC)cc1 (configuration not stated) | 51.33
CCOC(=O)C1=C(C)NC(OC)N(CC(=O)c2ccc(OC)cc2)C1c1ccc(C)cc1 (configuration not stated) | 43.33

Tested on: Rattus norvegicus
Experiment: Gastrointestinal toxicity in albino rat assessed as ulcerogenic index at 50 mg/kg, po
Type: organism-based
Set-up: dose 50 mg/kg, route oral
Conditions: in vivo
In short: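 Albino rats (150–200 g), six per group, food but not water withheld 24 h. Compound given p.o. at 50 mg/kg; controls received 1% methyl cellulose. Rats fed 17 h, then killed; stomach opened along greater curvature and examined under 4× magnifier. Lesions scored as large (>2 mm), small (1–2 mm) or punctiform (<1 mm). Severity index = treated mean score minus control mean score.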

SMILES | UI
CCOC(=O)C1=C(C)NC(OC)N(CC(=O)c2ccc(OC)cc2)C1c1ccc(OC)cc1 (configuration not stated) | 0.2
CCOC(=O)C1=C(C)NC(OC)N(CC(=O)c2ccc(OC)cc2)C1c1ccc(C)cc1 (configuration not stated) | 0.56

Tested on: Rattus norvegicus
Experiment: Antihypertensive activity in Norwegian albino rat assessed as inhibition of DOCA salt-induced systolic blood pressure at 10 mg/kg, po after 420 mins by non-invasive tail-cuff method
Type: functional
Conditions: Artery, 7 h
In short: (§3)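 Male rats (200–250 g), uninephrectomized under pentobarbital (50 mg/kg i.p.); one week later DOCA s.c. 30–50 mg/kg/week, with 1% w/v NaCl in drinking water. Groups of six, trained in restrainer, tail warmed at 33–34 °C. Compound in 0.5% CMC, 10 mg/kg orally. Systolic pressure read by tail-cuff before dosing and from 1 h after; three readings averaged. ANOVA.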

SMILES | inhibition in vivo at 10 mg/kg [%]
CCOC(=O)C1=C(C)NC(OC)N(CC(=O)c2ccc(OC)cc2)C1c1ccc(OC)cc1 (configuration not stated) | 46.5
CCOC(=O)C1=C(C)NC(OC)N(CC(=O)c2ccc(OC)cc2)C1c1ccc(C)cc1 (configuration not stated) | 44

Tested on: Rattus norvegicus
Experiment: Antihypertensive activity in Norwegian albino rat assessed as inhibition of DOCA salt-induced systolic blood pressure at 10 mg/kg, po after 15 mins by non-invasive tail-cuff method
Type: functional
Conditions: Artery, 0.25 h

SMILES | inhibition in vivo at 10 mg/kg [%]
CCOC(=O)C1=C(C)NC(OC)N(CC(=O)c2ccc(OC)cc2)C1c1ccc(OC)cc1 (configuration not stated) | 1.57
CCOC(=O)C1=C(C)NC(OC)N(CC(=O)c2ccc(OC)cc2)C1c1ccc(C)cc1 (configuration not stated) | 1.82

Tested on: Rattus norvegicus
Experiment: Antihypertensive activity in Norwegian albino rat assessed as inhibition of DOCA salt-induced systolic blood pressure at 10 mg/kg, po after 30 mins by non-invasive tail-cuff method
Type: functional
Conditions: Artery, 0.5 h

SMILES | inhibition in vivo at 10 mg/kg [%]
CCOC(=O)C1=C(C)NC(OC)N(CC(=O)c2ccc(OC)cc2)C1c1ccc(OC)cc1 (configuration not stated) | 6.58
CCOC(=O)C1=C(C)NC(OC)N(CC(=O)c2ccc(OC)cc2)C1c1ccc(C)cc1 (configuration not stated) | 11.1

Tested on: Rattus norvegicus
Experiment: Antihypertensive activity in Norwegian albino rat assessed as inhibition of DOCA salt-induced systolic blood pressure at 10 mg/kg, po after 60 mins by non-invasive tail-cuff method
Type: functional
Conditions: Artery, 1 h
In short: as §3

SMILES | inhibition in vivo at 10 mg/kg [%]
CCOC(=O)C1=C(C)NC(OC)N(CC(=O)c2ccc(OC)cc2)C1c1ccc(OC)cc1 (configuration not stated) | 15.1
CCOC(=O)C1=C(C)NC(OC)N(CC(=O)c2ccc(OC)cc2)C1c1ccc(C)cc1 (configuration not stated) | 14.7

Tested on: Rattus norvegicus
Experiment: Antihypertensive activity in Norwegian albino rat assessed as inhibition of DOCA salt-induced systolic blood pressure at 10 mg/kg, po after 120 mins by non-invasive tail-cuff method
Type: functional
Conditions: Artery, 2 h
In short: as §3

SMILES | inhibition in vivo at 10 mg/kg [%]
CCOC(=O)C1=C(C)NC(OC)N(CC(=O)c2ccc(OC)cc2)C1c1ccc(OC)cc1 (configuration not stated) | 21.6
CCOC(=O)C1=C(C)NC(OC)N(CC(=O)c2ccc(OC)cc2)C1c1ccc(C)cc1 (configuration not stated) | 24

Tested on: Rattus norvegicus
Experiment: Antihypertensive activity in Norwegian albino rat assessed as inhibition of DOCA salt-induced systolic blood pressure at 10 mg/kg, po after 180 mins by non-invasive tail-cuff method
Type: functional
Conditions: Artery, 3 h
In short: as §3

SMILES | inhibition in vivo at 10 mg/kg [%]
CCOC(=O)C1=C(C)NC(OC)N(CC(=O)c2ccc(OC)cc2)C1c1ccc(OC)cc1 (configuration not stated) | 27.8
CCOC(=O)C1=C(C)NC(OC)N(CC(=O)c2ccc(OC)cc2)C1c1ccc(C)cc1 (configuration not stated) | 28.1

Tested on: Rattus norvegicus
Experiment: Antihypertensive activity in Norwegian albino rat assessed as inhibition of DOCA salt-induced systolic blood pressure at 10 mg/kg, po after 240 mins by non-invasive tail-cuff method
Type: functional
Conditions: Artery, 4 h
In short: as §3

SMILES | inhibition in vivo at 10 mg/kg [%]
CCOC(=O)C1=C(C)NC(OC)N(CC(=O)c2ccc(OC)cc2)C1c1ccc(OC)cc1 (configuration not stated) | 36
CCOC(=O)C1=C(C)NC(OC)N(CC(=O)c2ccc(OC)cc2)C1c1ccc(C)cc1 (configuration not stated) | 36.9

Tested on: Rattus norvegicus
Experiment: Antihypertensive activity in Norwegian albino rat assessed as inhibition of DOCA salt-induced systolic blood pressure at 10 mg/kg, po after 300 mins by non-invasive tail-cuff method
Type: functional
Conditions: Artery, 5 h
In short: as §3

SMILES | inhibition in vivo at 10 mg/kg [%]
CCOC(=O)C1=C(C)NC(OC)N(CC(=O)c2ccc(OC)cc2)C1c1ccc(OC)cc1 (configuration not stated) | 40.1
CCOC(=O)C1=C(C)NC(OC)N(CC(=O)c2ccc(OC)cc2)C1c1ccc(C)cc1 (configuration not stated) | 39.6

Tested on: Rattus norvegicus
Experiment: Antihypertensive activity in Norwegian albino rat assessed as inhibition of DOCA salt-induced systolic blood pressure at 10 mg/kg, po after 360 mins by non-invasive tail-cuff method
Type: functional
Conditions: Artery, 6 h
In short: as §3

SMILES | inhibition in vivo at 10 mg/kg [%]
CCOC(=O)C1=C(C)NC(OC)N(CC(=O)c2ccc(OC)cc2)C1c1ccc(OC)cc1 (configuration not stated) | 41.9
CCOC(=O)C1=C(C)NC(OC)N(CC(=O)c2ccc(OC)cc2)C1c1ccc(C)cc1 (configuration not stated) | 42

Tested on: Rattus norvegicus
Experiment: Antihypertensive activity in Norwegian albino rat assessed as inhibition of DOCA salt-induced systolic blood pressure at 10 mg/kg, po after 480 mins by non-invasive tail-cuff method
Type: functional
Conditions: Artery, 8 h
In short: as §3

SMILES | inhibition in vivo at 10 mg/kg [%]
CCOC(=O)C1=C(C)NC(OC)N(CC(=O)c2ccc(OC)cc2)C1c1ccc(OC)cc1 (configuration not stated) | 48.6
CCOC(=O)C1=C(C)NC(OC)N(CC(=O)c2ccc(OC)cc2)C1c1ccc(C)cc1 (configuration not stated) | 46.3

Tested on: Rattus norvegicus
Experiment: Antihypertensive activity in Norwegian albino rat assessed as inhibition of DOCA salt-induced diastolic blood pressure at 10 mg/kg, po after 15 mins by invasive carotid artery cannulation method
Type: functional
Conditions: 0.25 h
In short: as §1

SMILES | inhibition in vivo at 10 mg/kg [%]
CCOC(=O)C1=C(C)NC(OC)N(CC(=O)c2ccc(OC)cc2)C1c1ccc(OC)cc1 (configuration not stated) | 3.33
CCOC(=O)C1=C(C)NC(OC)N(CC(=O)c2ccc(OC)cc2)C1c1ccc(C)cc1 (configuration not stated) | 3.12

Tested on: Rattus norvegicus
Experiment: Antihypertensive activity in Norwegian albino rat assessed as inhibition of DOCA salt-induced diastolic blood pressure at 10 mg/kg, po after 30 mins by invasive carotid artery cannulation method
Type: functional
Conditions: 0.5 h
In short: as §1

SMILES | inhibition in vivo at 10 mg/kg [%]
CCOC(=O)C1=C(C)NC(OC)N(CC(=O)c2ccc(OC)cc2)C1c1ccc(OC)cc1 (configuration not stated) | 12.1
CCOC(=O)C1=C(C)NC(OC)N(CC(=O)c2ccc(OC)cc2)C1c1ccc(C)cc1 (configuration not stated) | 11.5

Tested on: Rattus norvegicus
Experiment: Antihypertensive activity in Norwegian albino rat assessed as inhibition of DOCA salt-induced diastolic blood pressure at 10 mg/kg, po after 60 mins by invasive carotid artery cannulation method
Type: functional
Conditions: 1 h
In short: as §1

SMILES | inhibition in vivo at 10 mg/kg [%]
CCOC(=O)C1=C(C)NC(OC)N(CC(=O)c2ccc(OC)cc2)C1c1ccc(OC)cc1 (configuration not stated) | 23.5
CCOC(=O)C1=C(C)NC(OC)N(CC(=O)c2ccc(OC)cc2)C1c1ccc(C)cc1 (configuration not stated) | 22.5
